According to ChEMBL document CHEMBL5390295, “Isolinderalactone Ameliorates the Pathology of Alzheimer's Disease by Inhibiting the JNK Signaling Pathway” (2023):
Activity calls are given as the source filed them. The rule behind the calls is not given here.

Legend:
PC-12 [1] = assay: Neuroprotective activity in Abeta1-42 induced rat PC12 cells assessed as decrease in cleaved caspase-3 level at 10 uM preincubated for 3 hrs followed by Abeta1-42 induction and measured after 24 hrs; assay type: functional, cell-based; conditions: time 27.0 hrs
Procedure, shortened: (§1)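 Aβ1–42 challenge in PC12 cells was 10 μM for 24 h after 3 h pretreatment at 10 μM. SP600125 (1.25 μM) was added 0.5 h before pretreatment where used. Cells were lysed in RIPA and protein measured by BCA. Blotting used PVDF transfer, 5% BSA/TBST block for 2 h, primaries 1:1000 overnight at 4 °C, and HRP secondary for 2 h. Bcl-2/Bax ratio and band intensities were quantified.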

PC-12 [2] = assay: Neuroprotective activity against in Abeta1-42 induced rat PC12 cells assessed as effect on cleaved caspase-3 level at 10 uM preincubated for 3 hrs followed by Abeta1-42 induction and measured after 24 hrs in the presence of SP600125 by Western blot analysis; assay type: functional, cell-based; conditions: time 27.0 hrs; procedure, shortened: as §1
Mus musculus [3] = assay: Neuroprotective activity in APP/PS1 dE9 double transgenic mouse model assessed as improvement in spatial memory at 10 mg/kg, ip administered once daily for 30 consecutive days […] by morris water maze test; assay type: functional, organism-based; conditions: time 36.0 day
Procedure, shortened: (§2)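 Female APP/PS1 mice, 10 months old, about 30 g, 10 per group. Dosing was intraperitoneal in 1× PBS, once daily for one month (1 or 10 mg/kg test; 5 mg/kg donepezil). WT and untreated APP/PS1 controls got PBS. Morris water maze: training days 1–4, averaged escape latency. Day-5 probe trial ran 60 s with the platform removed, recording platform crossings and time per quadrant. Mean ± SEM.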

Mus musculus [4] = assay: Anti-alzheimer activity against APP/PS1 dE9 double transgenic mouse model assessed as improvement in exploration time for novel object at 10 mg/kg, ip administered once daily for 30 consecutive days measured on day 2 by novel object recognition test; assay type: functional, organism-based; conditions: time 32.0 day
Procedure, shortened: (§3)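 Same mouse cohort and ip PBS dosing schedule (1 or 10 mg/kg; donepezil 5 mg/kg). Novel object recognition: two objects, 5 min session, with exploration frequency and duration scored within 2–3 cm of objects. After 24 h one object was replaced by a novel object and a second 5 min session was recorded.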

PC-12 [5] = assay: Induction of apoptosis in Abeta1-42 induced rat PC12 cells assessed as viable cell at 10 uM preincubated for 3 hrs followed by Abeta1-42 induction and measured after 24 hrs by Annexin V-FITC/PI staining based flow cytometry analysis (reference value: 97.8%); assay type: functional; conditions: time 27 hrs
Mus musculus [6] = assay: Anti-alzheimer activity in hippocampus of APP/PS1 dE9 double transgenic mouse model assessed as reduction in APP/beta-amyloid level at 10 mg/kg, ip administered once daily for 30 consecutive days by Western blot analysis; assay type: functional, organism-based; conditions: time 30.0 day
Procedure, shortened: (§4)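 Hippocampal homogenates from dosed APP/PS1 mice were extracted in RIPA and protein measured by BCA. Samples were run by SDS electrophoresis, transferred to 0.22 μm PVDF for 90 min, blocked with 5% BSA in TBST for 2 h at RT, and probed with primaries 1:1000 overnight at 4 °C. HRP secondary was applied for 2 h at RT.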

PC-12 [7] = assay: Neuroprotective activity against Abeta1-42 induced rat PC12 cells assessed as decrease in JNK phosphorylation level at 10 uM preincubated for 3 hrs followed by Abeta1-42 induction and measured after 24 hrs by Western blot analysis; assay type: functional, cell-based; conditions: time 27.0 hrs; procedure, shortened: as §1
PC-12 [8] = assay: Neuroprotective activity in rat PC12 cells assessed as reversal of Abeta1-42 induced caspase-3 activation at 10 uM preincubated for 3 hrs followed by Abeta1-42 induction and measured after 24 hrs by Western blot analysis; assay type: functional, cell-based; conditions: time 27.0 hrs
Procedure, shortened: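 PC12 cells (DMEM, 10% FBS, 37 °C, 5% CO2) pretreated 3 h, then given 10 μM Aβ1–42 oligomer (10 mM DMSO stock aged 7 days at 37 °C, diluted in medium) for 24 h. RIPA lysates were blotted on PVDF, blocked in 5% BSA/TBST, and probed overnight at 4 °C for cleaved caspase-3 (1:1000), then HRP secondary. Band intensity was quantified; mean ± SEM of three experiments.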

Mus musculus [9] = assay: Anti-alzheimer activity against APP/PS1 dE9 double transgenic mouse model assessed as improvement in exploratory behavior at 1 to 10 mg/kg, ip administered once daily for 30 consecutive days measured on day 1 by novel object recognition test; assay type: functional, organism-based; conditions: dose 1-10 mg/kg, time 31.0 day; procedure, shortened: as §3
Mus musculus [10] = assay: Anti-alzheimer activity in hippocampus of APP/PS1 dE9 double transgenic mouse model assessed as increase in the level of PSD95 at 10 mg/kg, ip administered once daily for 30 consecutive days by Western blot analysis; assay type: functional, organism-based; conditions: time 30.0 day; procedure, shortened: as §4
Mus musculus [11] = assay: Anti-alzheimer activity against APP/PS1 dE9 double transgenic mouse model assessed as increase in platform crossings at 10 mg/kg, ip administered once daily for 30 consecutive days […] by morris water maze test; assay type: functional, organism-based; procedure, shortened: as §2
PC-12 [12] = assay: Neuroprotective activity against Abeta1-42 induced rat PC12 cells assessed as reduction in LDH release at 10 uM preincubated for 3 hrs followed by Abeta1-42 induction and measured after 24 hrs by LDH release assay; assay type: functional, cell-based; conditions: time 27.0 hrs
Procedure, shortened: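 PC12 cells were pretreated 3 h with 10 μM, then incubated 24 h with or without 10 μM Aβ1–42. LDH released into the supernatant was measured.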

PC-12 [13] = assay: Neuroprotective activity against Abeta1-42 induced rat PC12 cells assessed as reduction in ROS level at 10 uM preincubated for 3 hrs followed by Abeta1-42 induction and measured after 24 hrs by y DCFH2-DA probe based analysis; assay type: functional, cell-based; conditions: time 27.0 hrs
Procedure, shortened: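 PC12 cells were pretreated 3 h at 10 μM, then given 10 μM Aβ1–42 for 24 h. Cells were loaded with DCFH-DA 10 μM in FBS-free DMEM for 30 min in the dark and washed. Fluorescence was read at Ex 488/Em 525 nm.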

Mus musculus [14] = assay: Anti-alzheimer activity against APP/PS1 dE9 double transgenic mouse model assessed as decrease in escape latency at 10 mg/kg, ip administered once daily for 30 consecutive day measured on day 5 by morris water maze test; assay type: functional, organism-based; conditions: time 35.0 day; procedure, shortened: as §2
PC-12 [15] = assay: Induction of apoptosis in Abeta1-42 induced rat PC12 cells assessed as necrosis at 10 uM preincubated for 3 hrs followed by Abeta1-42 induction and measured after 24 hrs by Annexin V-FITC/PI staining based flow cytometry analysis (reference value: 0.0%); assay type: functional; conditions: time 27 hrs
Mus musculus [16] = assay: Anti-alzheimer activity in hippocampus of APP/PS1 dE9 double transgenic mouse model assessed as increase in the level of Map2 at 10 mg/kg, ip administered once daily for 30 consecutive days by Western blot analysis; assay type: functional, organism-based; conditions: time 30.0 day; procedure, shortened: as §4
PC-12 [17] = assay: Neuroprotective activity against in Abeta1-42 induced rat PC12 cells assessed as effect on P38MAPK protein level at 10 uM preincubated for 3 hrs followed by Abeta1-42 induction and measured after 24 hrs by Western blot analysis; assay type: functional, cell-based; conditions: time 27.0 hrs; procedure, shortened: as §1
Mus musculus [18] = assay: Anti-alzheimer activity in hippocampus of APP/PS1 dE9 double transgenic mouse model assessed as decrease in the level of Bax at 10 mg/kg, ip administered once daily for 30 consecutive days by Western blot analysis; assay type: functional, organism-based; conditions: time 30.0 day; procedure, shortened: as §4
Mus musculus [19] = assay: Anti-alzheimer activity in hippocampus of APP/PS1 dE9 double transgenic mouse model assessed as suppression in p-JNK level at 10 mg/kg, ip administered once daily for 30 consecutive days by Western blot analysis; assay type: functional, organism-based; conditions: time 30.0 day; procedure, shortened: as §4

In the case of `C=C[C@@]1(C)Cc2occ(C)c2[C@@H]2OC(=O)C(=C)[C@@H]21` [ISOLINDERALACTONE], the Activity (PC-12 [1]) is reported as “Active”, the Activity (PC-12 [2]) is reported as “inactive” and the Activity (Mus musculus [3]) is reported as “Active”. The Activity (Mus musculus [4]) was “Active”, the Activity (PC-12 [5]) was 97.6% and the Activity (Mus musculus [6]) was “Active”. For the same compound, the Activity (PC-12 [7]) was “Active”, the Activity (PC-12 [8]) was “Active” and the Activity (Mus musculus [9]) was “Active”. For the same compound, the Activity (Mus musculus [10]) was “Active”, the Activity (Mus musculus [11]) was “Active” and the Activity (PC-12 [12]) was “Active”. The Activity (PC-12 [13]) was “Active”, the Activity (Mus musculus [14]) was “Active” and the Activity (PC-12 [15]) was 0%. The Activity (Mus musculus [16]) was “Active”, the Activity (PC-12 [17]) was “inactive” and the Activity (Mus musculus [18]) was “Active”. The Activity (Mus musculus [19]) was “Active”.
